Assay results taken from ChEMBL document CHEMBL1131048, “Antiviral activities of methylated nordihydroguaiaretic acids. 1. Synthesis, structure identification, and inhibition of tat-regulated HIV transactivation” (J Med Chem, 1998).

Columns and labels:
Details in all cases: Chlorocebus aethiops
COS-1 [1] = experiment: Compound tested for inhibition of HIV Tat-regulated Transactivation in COS cells at a concentration of 100 uM.; assay type: functional
Method in brief: (§1)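 COS cells in IMDM with 10% FBS, penicillin, streptomycin and Fungizone, 37 °C, 5% CO2, seeded in triplicate at ca. 1.5×10^5 cells/well and grown 24 h to 50% confluence. Calcium phosphate cotransfection with CMV-driven tat plasmid (0.20 µg/well) and HIV LTR-SEAP plasmid (0.40 µg/well) for 18 h. Compound then added in medium with 0.30% DMSO final, for 48 h.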

COS-1 [2] = experiment: Compound tested for inhibition of HIV Tat-regulated Transactivation in COS cells at a concentration of 20 uM.; assay type: functional; method in brief: as §1
COS-1 [3] = experiment: Compound tested for inhibition of HIV Tat-regulated Transactivation in COS cells at a concentration of 3 uM.; assay type: functional; method in brief: as §1
COS-1 [4] = experiment: Compound tested for inhibition of HIV Tat-regulated Transactivation in COS cells at a concentration of 10 uM.; assay type: functional; method in brief: as §1
COS-1 [5] = experiment: Inhibitory activity against HIV Tat-regulated Transactivation in COS cells.; assay type: functional, cell-based; method in brief: as §1
COS-1 [6] = experiment: Compound tested for inhibition of HIV Tat-regulated Transactivation in COS cells at a concentration of 60 uM.; assay type: functional; method in brief: as §1
COS-1 [7] = experiment: Compound tested for inhibition of HIV Tat-regulated Transactivation in COS cells at a concentration of 1 uM.; assay type: functional; method in brief: as §1
COS-1 [8] = experiment: Compound tested for inhibition of HIV Tat-regulated Transactivation in COS cells at a concentration of 30 uM.; assay type: functional; method in brief: as §1

Compound | inhibition at 100 µM (COS-1 [1]) | inhibition at 20 µM (COS-1 [2]) | inhibition at 3 µM (COS-1 [3]) | inhibition at 10 µM (COS-1 [4]) | IC50 (COS-1 [5]) | inhibition at 60 µM (COS-1 [6]) | inhibition at 1 µM (COS-1 [7]) | inhibition at 30 µM (COS-1 [8])
COc1ccc(C[C@@H](C)[C@@H](C)Cc2ccc(O)c(O)c2)cc1O | 91.3% | 27.5% | 2.3% | 5% | 30.8 µM | 73.7% | 5% | 52%
COc1ccc(C[C@H](C)[C@H](C)Cc2ccc(OC)c(OC)c2)cc1O (racemic) | 88.3% | 52% | 27% | 41.7% | 14.3 µM | 78.3% | 16.5% | 66%
COc1cc(C[C@@H](C)[C@@H](C)Cc2ccc(O)c(O)c2)ccc1O (racemic) | 92.3% | 38.5% | 7.3% | 20.7% | 25 µM | 83.3% | 9% | 56.3%
COc1cc(C[C@H](C)[C@H](C)Cc2ccc(OC)c(OC)c2)ccc1O (racemic) | 87.7% | 50.5% | 26.7% | 45% | 13.7 µM | 76.3% | 14.5% | 65%
COc1ccc(C[C@@H](C)[C@@H](C)Cc2ccc(O)c(O)c2)cc1OC (racemic) | 96% | 59% | 14.3% | 20% | 16.5 µM | 87.7% | 12.5% | 69.3%
COc1ccc(C[C@@H](C)[C@@H](C)Cc2ccc(OC)c(O)c2)cc1O [DIMETHYLNORDIHYDROGUARIERATE ACID] | 85.7% | 38% | 8.7% | 19% | 29.9 µM | 70% | 9.5% | 52%
COc1cc(C[C@@H](C)[C@@H](C)Cc2ccc(O)c(OC)c2)ccc1O [MESODIHYDROGUAIARETIC ACID] | 73.7% | 30.5% | 10.3% | 22.3% | 39 µM | 63.7% | 5.5% | 43%
COc1ccc(C[C@@H](C)[C@@H](C)Cc2ccc(OC)c(OC)c2)cc1OC [TERAMEPROCOL] | 90.3% | 61% | 25.3% | 45% | 11.1 µM | 78.7% | 18.5% | 70%
